# This is one part of the list. Active and inactive are the calls of the source. Rule as the data show it, unless noted: active = inhibition above about 40%; inactive = the rest.
# Experiments:
# [1] = molecular target: PEG-3 (UniProt Q6IN02); assay: inhibition of PEG-3 promoter-driven reporter – cell-based, HeLa, luciferase, CREF/GAPDH counter-screen panel, dose response (AID 624167); settings: CREF/GAPDH counter-screens; HeLa PEG-Prom luciferase reporter, overnight, run 1, dose range 1, at 100 µM (top of the series) unless noted
# [2] = molecular target: PEG-3 (UniProt Q6IN02); assay: as above; settings: CREF/GAPDH counter-screens; HeLa PEG-Prom luciferase reporter, overnight, run 2, dose range 1, at 100 µM (top of the series) unless noted
# [3] = NF-kB reporter suppression in CF airway cells – cell-based, GFP fluorescence, single concentration, confirmation (AID 602472); settings: KKLEB CF airway cells, PAF-induced NF-kB-GFP fluorescence, overnight; at 5 µM; stronger effect = higher value;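 also: stimulus PAF is a Pseudomonas aeruginosa filtrate and not platelet activating factor; plate controls were DMSO wells with stimulus for no effect and unstimulated DMSO wells for full effect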
# Outline: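 Material – KKLEB NFkB-GFP reporter cells · Buffer or medium – medium with 2% FBS for cells, serum-free medium for stimulus · Incubation – 2 h pretreatment, overnight stimulation · Signal – reporter fluorescence (GFP) · Also added – Pseudomonas aeruginosa filtrate (PAF) as NFkB-activating stimulus · Doses – 5 µM single dose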
# [4] = molecular target: Tumor necrosis factor receptor superfamily member 10B (Homo sapiens) (UniProt O14763); assay: viability loss of caspase-8 NB7 cells with TRAIL – with/without TRAIL, luminescence panel, confirmation (AID 651596; in the data active = activity above about 50%); settings: NB7 neuroblastoma + caspase-8, TRAIL sensitization, NB7 Caspase-8, with TRAIL, mean of runs, at 10 µM, stronger effect = higher value
# [5] = as above; settings: NB7 neuroblastoma + caspase-8, without TRAIL, NB7 Caspase-8, without TRAIL, mean of runs, at 10 µM
# [6] = HIF-2a driven luciferase blockers, single dose – luminescence, 786-0 RCC cells, confirmation (AID 651580;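 active = mean inhibition across four replicates of at least 40 percent at the single tested concentration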); settings: HIF-2a luciferase reporter luminescence, overnight, at 18.8 µM, stronger effect = higher value
# [7] = HIF-1a luciferase reporter signal reduction – MiaPaCa-2 cells, single concentration, counter-screen for HIF-2a inhibitor project, confirmation (AID 651589;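 active = mean inhibition of the reporter signal across four replicates at the single tested dose of 50% or more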); settings: MiaPaCa-2 HIF-1a luciferase reporter, desferoxamine, overnight; at 18.8 µM; stronger effect = higher value
# PEG-3, sequence (Q6IN02 whole entry, looked up): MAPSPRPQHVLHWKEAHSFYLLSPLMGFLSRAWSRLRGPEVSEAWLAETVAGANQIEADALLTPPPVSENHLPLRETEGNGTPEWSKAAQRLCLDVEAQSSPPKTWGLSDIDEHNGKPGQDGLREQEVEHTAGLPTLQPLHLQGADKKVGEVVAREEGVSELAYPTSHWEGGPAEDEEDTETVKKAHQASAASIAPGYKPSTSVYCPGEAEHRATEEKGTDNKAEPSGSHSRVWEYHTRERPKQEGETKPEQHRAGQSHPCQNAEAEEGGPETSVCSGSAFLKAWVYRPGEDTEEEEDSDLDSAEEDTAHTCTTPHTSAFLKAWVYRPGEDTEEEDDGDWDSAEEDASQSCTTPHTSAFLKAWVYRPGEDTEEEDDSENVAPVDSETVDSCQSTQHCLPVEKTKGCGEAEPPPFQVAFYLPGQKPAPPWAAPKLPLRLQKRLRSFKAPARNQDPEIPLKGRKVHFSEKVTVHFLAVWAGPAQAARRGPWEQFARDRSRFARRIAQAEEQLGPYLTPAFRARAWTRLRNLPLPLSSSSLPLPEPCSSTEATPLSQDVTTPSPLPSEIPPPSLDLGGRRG
# Tumor necrosis factor receptor superfamily member 10B (Homo sapiens), sequence (O14763 whole entry, looked up): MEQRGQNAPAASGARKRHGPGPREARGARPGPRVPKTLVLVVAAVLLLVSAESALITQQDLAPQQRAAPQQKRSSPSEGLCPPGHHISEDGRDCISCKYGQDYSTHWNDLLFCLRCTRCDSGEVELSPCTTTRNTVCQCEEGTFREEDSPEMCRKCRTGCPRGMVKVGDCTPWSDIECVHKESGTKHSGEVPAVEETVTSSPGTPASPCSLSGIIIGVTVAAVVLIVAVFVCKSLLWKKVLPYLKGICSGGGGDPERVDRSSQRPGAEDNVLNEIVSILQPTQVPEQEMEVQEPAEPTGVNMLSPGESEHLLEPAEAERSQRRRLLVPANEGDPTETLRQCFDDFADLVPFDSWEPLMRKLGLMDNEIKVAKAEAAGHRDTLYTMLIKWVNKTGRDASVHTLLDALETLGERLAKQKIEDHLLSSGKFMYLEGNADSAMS
smiles,measurement,setting,value
COc1ccc(Nc2oc(COc3ccccc3OC)nc2C#N)cc1,inhibition,[1],69.9%
same,inhibition,[2],88.5%
CCN1CCN(Cc2ccc(NC(=O)c3cc(NC(=O)c4ccno4)cc(OC)c3)cc2C(F)(F)F)CC1,inhibition,[1],95.5%
same,inhibition,[2],102%
CN1CCC(N(C)C(=O)/C=C/c2cn(-c3ccccc3)nc2-c2cccs2)CC1,inhibition,[1],102%
same,inhibition,[2],102%
Cc1nn(-c2ccccc2)c(Cl)c1/C=N/NC(=O)c1nn(C)cc1[N+](=O)[O-],inhibition,[3],14.2% (inactive)
same,activity,[4],40.9%
same,activity,[5],46.5%
CCOC(=O)C(=Cc1ccccc1)C(=O)c1ccccc1,inhibition,[3],-122% (inactive)
same,inhibition,[6],97.2% (active)
same,inhibition,[7],108% (active)
COc1ccc(-c2cc(C(=O)N(C)Cc3cccc(OC)c3OC)c3ccccc3n2)cc1OC,inhibition,[1],72.4%
same,inhibition,[2],74.7%
OCCNCc1cc(Br)ccc1OCc1ccc(Cl)cc1Cl,inhibition,[1],101%
same,inhibition,[2],101%
C/C(=N\N=C(N)N)c1ccc(Cl)cc1Cl,inhibition,[1],99.4%
same,inhibition,[2],101%
O=C1/C(=C/c2ccccc2Cl)SC(=S)N1CCCC(=O)N(CCO)c1ccccc1,inhibition,[1],99.7%
same,inhibition,[2],102%
COc1ccc(CC(=O)N(Cc2ccccc2)c2ccccc2)cc1S(=O)(=O)N1CCOCC1,inhibition,[1],82.4%
same,inhibition,[2],91.1%
CNCC[C@H](Oc1cccc2ccccc12)c1cccs1,inhibition,[1],102%
same,inhibition,[2],98.8%
Cc1cc(C)nc(NC(=O)c2c(F)c(F)c(F)c(C(=O)Nc3cc(C)cc(C)n3)c2F)c1,inhibition,[1],96.5%
same,inhibition,[2],98.3%
Cc1nn(-c2ccccc2)c2c1C(c1ccc([N+](=O)[O-])cc1)N1C(=N2)C(=O)Nc2ccccc21 (stereo not given),inhibition,[1],10.2%
same,inhibition,[2],2.44%
COc1ccc(/C=C/C(=O)c2ccc3c(c2)OCCO3)cc1[N+](=O)[O-],inhibition,[1],97.9%
same,inhibition,[2],99%

# From PubChem BioAssay
